Measured values: ChEMBL document CHEMBL3227926, “2-Mercaptoacetamidines as gastric antisecretory agents” (J Med Chem, 1979)

How the values were obtained:
Canis familiaris [1] = assay: Inhibition of gastrin tetrapeptide-induced gastric secretion in beagle dog at 8 mg/kg administered directly into stomach via gastric cannula measured after 2 hrs of stimulation; assay type: functional; settings: Canis lupus familiaris
Summary of the method: (§1)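 Conscious female beagles (5-9 kg) with chronic gastric fistula. Dose in 50 mL 1% methylcellulose was put into the stomach via the cannula 1 h before gastrin tetrapeptide 64 µg/kg sc (from 640 µg/mL in 30% Me2SO); controls got vehicle. Juice was collected for 2 h. Volume was measured, titratable acid obtained by titration to pH 7 with 0.01 N NaOH, and total acid taken as volume × concentration.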

Canis familiaris [2] = assay: Toxicity in beagle dog assessed as emesis administered directly into stomach via gastric cannula; assay type: organism-based, Canis lupus familiaris; settings: in vivo, other
Canis familiaris [3] = assay: Toxicity in beagle dog assessed as tachycardia administered directly into stomach via gastric cannula; assay type: organism-based, Canis lupus familiaris; settings: in vivo, other
Canis familiaris [4] = assay: Toxicity in beagle dog assessed as gastric bleeding administered directly into stomach via gastric cannula; assay type: organism-based, Canis lupus familiaris; settings: in vivo, other
Canis familiaris [5] = assay: Inhibition of gastrin tetrapeptide-induced gastric secretion in beagle dog at 16 mg/kg administered directly into stomach via gastric cannula measured after 2 hrs of stimulation; assay type: functional; settings: Canis lupus familiaris; summary of the method: as §1

CC(C)NC(=N)CS.Cl
inhibition in vivo at 8 mg/kg (Canis familiaris [1]): 58% | Activity (Canis familiaris [2]): Toxic | Activity (Canis familiaris [3]): Toxic | Activity (Canis familiaris [4]): Toxic

Cl.N=C(CCSSCCC(=N)NCc1ccccc1)NCc1ccccc1
inhibition in vivo at 16 mg/kg (Canis familiaris [5]): 42% | Activity (Canis familiaris [2]): Toxic | Activity (Canis familiaris [3]): Toxic | Activity (Canis familiaris [4]): Toxic

Cl.N=C(CS)Nc1cccc2ccccc12
inhibition in vivo at 16 mg/kg (Canis familiaris [5]): 64% | Activity (Canis familiaris [2]): Toxic | Activity (Canis familiaris [3]): Toxic | Activity (Canis familiaris [4]): Toxic

O=C(CS)NC12CC3CC(CC(C3)C1)C2
inhibition in vivo at 16 mg/kg (Canis familiaris [5]): 58% | Activity (Canis familiaris [2]): Toxic | Activity (Canis familiaris [3]): Toxic | Activity (Canis familiaris [4]): Toxic

Cl.N=C(CS)NC(c1ccccc1)c1ccc(Cl)cc1 (stereo not given)
inhibition in vivo at 16 mg/kg (Canis familiaris [5]): 87% | Activity (Canis familiaris [2]): Toxic | Activity (Canis familiaris [3]): Toxic | Activity (Canis familiaris [4]): Toxic

Cl.N=C(CS)NC1Cc2ccccc2C1
inhibition in vivo at 16 mg/kg (Canis familiaris [5]): 100% | Activity (Canis familiaris [2]): Toxic | Activity (Canis familiaris [3]): Toxic | Activity (Canis familiaris [4]): Toxic

Cl.N=C(CS)Nc1cccc2c1CCCC2
inhibition in vivo at 16 mg/kg (Canis familiaris [5]): 14% | Activity (Canis familiaris [2]): Toxic | Activity (Canis familiaris [3]): Toxic | Activity (Canis familiaris [4]): Toxic

Cl.N=C(CS)NCC12CCC(C(=O)O)(CC1)CC2
inhibition in vivo at 8 mg/kg (Canis familiaris [1]): 0% | Activity (Canis familiaris [2]): Toxic | Activity (Canis familiaris [3]): Toxic | Activity (Canis familiaris [4]): Toxic

Cl.N=C(CS)NC/C=C/c1ccccc1
inhibition in vivo at 8 mg/kg (Canis familiaris [1]): 53% | Activity (Canis familiaris [2]): Toxic | Activity (Canis familiaris [3]): Toxic | Activity (Canis familiaris [4]): Toxic

O=C(CS)NC1CCCCC1
inhibition in vivo at 8 mg/kg (Canis familiaris [1]): 0% | Activity (Canis familiaris [2]): Toxic | Activity (Canis familiaris [3]): Toxic | Activity (Canis familiaris [4]): Toxic

Cl.N=C(CS)Nc1ccccc1
inhibition in vivo at 16 mg/kg (Canis familiaris [5]): 0% | Activity (Canis familiaris [2]): Toxic | Activity (Canis familiaris [3]): Toxic | Activity (Canis familiaris [4]): Toxic

CSCC(=N)NC[C@@H]1C[C@H]2CC[C@H]1C2 (relative stereo)
inhibition in vivo at 8 mg/kg (Canis familiaris [1]): 35% | Activity (Canis familiaris [2]): Toxic | Activity (Canis familiaris [3]): Toxic | Activity (Canis familiaris [4]): Toxic

CC(=N)NC1CCCCC1
inhibition in vivo at 16 mg/kg (Canis familiaris [5]): 0% | Activity (Canis familiaris [2]): Toxic | Activity (Canis familiaris [3]): Toxic | Activity (Canis familiaris [4]): Toxic

Cl.N=C(N)CS
inhibition in vivo at 8 mg/kg (Canis familiaris [1]): 89% | Activity (Canis familiaris [2]): Toxic | Activity (Canis familiaris [3]): Toxic | Activity (Canis familiaris [4]): Toxic

Cl.N=C(CS)NCC1CC2C3CCC(C3)C2C1 (stereo not given)
inhibition in vivo at 8 mg/kg (Canis familiaris [1]): 70% | Activity (Canis familiaris [2]): Toxic | Activity (Canis familiaris [3]): Toxic | Activity (Canis familiaris [4]): Toxic

O=C(CS)NCc1ccccc1
inhibition in vivo at 8 mg/kg (Canis familiaris [1]): 0% | Activity (Canis familiaris [2]): Toxic | Activity (Canis familiaris [3]): Toxic | Activity (Canis familiaris [4]): Toxic

Cl.N=C(CS)NCC1C2CC3CC(C2)CC1C3 (stereo not given)
inhibition in vivo at 8 mg/kg (Canis familiaris [1]): 67% | Activity (Canis familiaris [2]): Toxic | Activity (Canis familiaris [3]): Toxic | Activity (Canis familiaris [4]): Toxic

Cl.N=C(CS)NCCCCCC12CC3CC(CC(C3)C1)C2
inhibition in vivo at 8 mg/kg (Canis familiaris [1]): 9% | Activity (Canis familiaris [2]): Toxic | Activity (Canis familiaris [3]): Toxic | Activity (Canis familiaris [4]): Toxic

Cl.N=C(CS)NCC1CCCCC1
inhibition in vivo at 8 mg/kg (Canis familiaris [1]): 86% | Activity (Canis familiaris [2]): Toxic | Activity (Canis familiaris [3]): Toxic | Activity (Canis familiaris [4]): Toxic

CC(C)(C)CNC(=N)CCCS.Cl
inhibition in vivo at 8 mg/kg (Canis familiaris [1]): 11% | Activity (Canis familiaris [2]): Toxic | Activity (Canis familiaris [3]): Toxic | Activity (Canis familiaris [4]): Toxic

Cl.N=C(CS)N[C@@H]1C[C@H]2CC[C@H]1C2 (relative stereo)
inhibition in vivo at 8 mg/kg (Canis familiaris [1]): 94% | Activity (Canis familiaris [2]): Toxic | Activity (Canis familiaris [3]): Toxic | Activity (Canis familiaris [4]): Toxic

Cl.N=C(CS)NCc1ccncc1
inhibition in vivo at 8 mg/kg (Canis familiaris [1]): 85% | Activity (Canis familiaris [2]): Toxic | Activity (Canis familiaris [3]): Toxic | Activity (Canis familiaris [4]): Toxic

Cl.N=C(CS)NCc1ccccn1
inhibition in vivo at 8 mg/kg (Canis familiaris [1]): 82% | Activity (Canis familiaris [2]): Toxic | Activity (Canis familiaris [3]): Toxic | Activity (Canis familiaris [4]): Toxic

Cl.N=C(CS)NC[C@@H]1C[C@H]2CC[C@H]1C2 (relative stereo; 15)
Activity (Canis familiaris [2]): Toxic | Activity (Canis familiaris [3]): Toxic | Activity (Canis familiaris [4]): Toxic
